Data on 13 compounds can be found in ChEMBL document CHEMBL1123571, “[(6,7-Dichlorobenzo[b]thien-5-yl)oxy]acetic acids and 1,1-dioxides. 1. A structurally novel class of diuretics with hypotensive activity” (1987).

Test [1] deals with Mus musculus. As to the kind of experiment: Compound was tested for diuretic activity in saline loaded mice, activity is expressed as the sodium present in urine as mean milli equivalent/kg per 5 hr at 32 mg/kg oral dose. Format: functional. Summed up: (§1)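 Male CD-1 mice (18–24 g), 10 per treatment group, housed five per metabolic cage. Compound was given orally in 1% saline at 10 mL/kg, with a vehicle control group. Pooled urine was analysed for sodium by flame photometry. Values are mean mequiv/kg over 0–5 h.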

The test system of test [2] is Rattus norvegicus. As to the kind of experiment: Hypotensive activity was determined in Spontaneously hypertensive rats (SHR) and initial blood pressure was determined at 50 mg/kg oral dose. It counts as functional.
The test system of test [3] is Mus musculus. The test is described as follows: Diuretic activity in saline loaded mice, activity is expressed as the sodium present in urine as mean milli equivalent/kg per 5 hr at 64 mg/kg oral dose. It counts as functional. An outline of the steps:
as §1

The subject of test [4] is Mus musculus. As to the kind of experiment: Compound was tested for diuretic activity in saline loaded mice, activity is expressed as the sodium present in urine as mean milli equivalent/kg per 5 hr at 128 mg/kg oral dose. It counts as functional. Summed up:
as §1

Test [5] deals with Rattus norvegicus. As to the kind of experiment: Hypotensive activity was determined in Spontaneously hypertensive rats (SHR) and peak decrease in systolic blood pressure on third day,2h post administration of 50 mg/kg oral dose was determined. It counts as functional, Artery. An outline of the steps:
(§2)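 Okamoto-Aoki spontaneously hypertensive rats were dosed orally every day with compound suspended in distilled water with Tween 80. Systolic BP was taken by tail-cuff plethysmography on day 1 (predose, 2 h), day 3 (predose, 2 h) and day 5 (predose, 2 and 4 h). The value is the peak fall at day 3, 2 h postdose, ± SEM. Four rats were used in the screen and 4–8 per dose in dose-response.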

The subject of test [6] is Rattus norvegicus. As to the kind of experiment: Hypotensive activity was determined in Spontaneously hypertensive rats (SHR) and peak decrease in systolic blood pressure on third day,2h post administration of 10 mg/kg oral dose was determined. It counts as functional, Artery. Summed up: as §2
In test [7] the test system is Rattus norvegicus. As to the kind of experiment: Hypotensive activity was determined in Spontaneously hypertensive rats (SHR) and initial blood pressure was determined at 10 mg/kg oral dose. It counts as functional.
The test system of test [8] is Rattus norvegicus. As to the kind of experiment: Hypotensive activity was determined in Spontaneously hypertensive rats (SHR) and peak decrease in systolic blood pressure on third day,2h post administration of 25 mg/kg oral dose was determined. Format: functional, Artery. Summed up: as §2
In test [9] the test system is Mus musculus. As to the kind of experiment: Compound was tested for diuretic activity in saline loaded mice, activity is expressed as the sodium present in urine as mean milli equivalent/kg per 5 hr at 16 mg/kg oral dose. It counts as functional. An outline of the steps: as §1
The test system of test [10] is Rattus norvegicus. The test is described as follows: Hypotensive activity was determined in Spontaneously hypertensive rats (SHR) and initial blood pressure was determined at 25 mg/kg oral dose. It counts as functional.
Test [11] deals with Rattus norvegicus. As to the kind of experiment: Hypotensive activity was determined in Spontaneously hypertensive rats (SHR) and initial blood pressure was determined at 30 mg/kg oral dose. It counts as functional.
Test [12] has as its system Rattus norvegicus. The test is described as follows: Hypotensive activity was determined in Spontaneously hypertensive rats (SHR) and peak decrease in systolic blood pressure on third day,2h post administration of 3 mg/kg oral dose was determined. It counts as functional, Artery. An outline of the steps:
as §2

Test [13] concerns Rattus norvegicus. The test is described as follows: Hypotensive activity was determined in Spontaneously hypertensive rats (SHR) and initial blood pressure was determined at 3 mg/kg oral dose. Format: functional.
Test [14] is filed under the species Rattus norvegicus. As to the kind of experiment: Initial blood pressure before treatment. It counts as functional. Summed up: (§3)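 Grollman renal hypertension (one kidney, one wrap) in male Sprague-Dawley rats. Under pentobarbital (50 mg/kg ip) the right kidney was removed and silk sutures were tied around both poles of the left kidney. After 3 weeks, rats with systolic BP >150 mmHg were selected. Oral dosing followed. Systolic BP was measured by tail-cuff plethysmography as day/hour readings, and the change was taken against the initial pressure.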

For test [15], the system named is Rattus norvegicus. The test is described as follows: Hypotensive activity after 10 mg/kg oral dose in rats (Change in blood pressure after treatment (day/hours)). Format: functional. Summed up:
as §3

In test [16] the test system is Rattus norvegicus. As to the kind of experiment: Hypotensive activity was determined in Spontaneously hypertensive rats (SHR) and peak decrease in systolic blood pressure on third day,2h post administration of 30 mg/kg oral dose was determined. Format: functional, Artery. An outline of the steps: as §2
Test [17] is filed under the species Rattus norvegicus. The test is described as follows: Change in blood pressure (Initial blood pressure- Post drug blood pressure). It counts as functional. Summed up:
as §3

Test [18] has as its system Rattus norvegicus. The test is described as follows: Hypotensive activity after 50 mg/kg oral dose in rats (Change in blood pressure after treatment (day/hours)). Format: functional. Summed up: as §3
Test [19] relates to Rattus norvegicus. The test is described as follows: Hypotensive activity was determined in Spontaneously hypertensive rats (SHR) and peak decrease in systolic blood pressure on third day,2h post administration of 1 mg/kg oral dose was determined. Format: functional, Artery. Summed up: as §2
Test [20] has as its system Rattus norvegicus. The test is described as follows: Hypotensive activity was determined in Spontaneously hypertensive rats (SHR) and initial blood pressure was determined at 1 mg/kg oral dose. Format: functional.

Several values for one entry are separate records, joined by “and”; a condition that tells them apart may be missing. Equal values may be shown once.

Consider `CC(C)C1=Cc2cc(OCC(=O)O)c(Cl)c(Cl)c2S1(=O)=O`, for which the “mequiv of Na+/kg” value was 0.88 0-5h in the test with Mus musculus [1], 2.58 0-5h in the test on Mus musculus [3] and 5.32 0-5h in the test with Mus musculus [4]. The compound further showed an Initial blood pressure with Rattus norvegicus [2] of 192 mmHg. In addition, the “Change in BP” value with Rattus norvegicus [5] is -33 mmHg.
`CCc1cc2cc(OCC(=O)O)c(Cl)c(Cl)c2s1`: the entries for the “mequiv of Na+/kg” value with Mus musculus [1], with Mus musculus [3] and with Mus musculus [9] were 1.51 0-5h, 2.07 0-5h and 0.74 0-5h, respectively. The “Change in BP” value in the test with Rattus norvegicus [6] is -21 mmHg; with Rattus norvegicus [8] it was -13 mmHg. Besides, the Initial blood pressure in the test with Rattus norvegicus [7] was 185 mmHg; with Rattus norvegicus [10], 176 mmHg.
Turning to `CCCC1=Cc2cc(OCC(=O)O)c(Cl)c(Cl)c2S1(=O)=O`, the “mequiv of Na+/kg” value is reported as 1.79 0-5h with Mus musculus [1], 3.13 0-5h in the test on Mus musculus [3], 4.99 0-5h in the test on Mus musculus [4] and 1.06 0-5h with Mus musculus [9]. Further, the Initial blood pressure came out at 202 mmHg with Rattus norvegicus [11], 205 mmHg in the test on Rattus norvegicus [13] and 166 mmHg in the test listed under Rattus norvegicus [14]. Besides, the “Change in BP” value in the test with Rattus norvegicus [12] was -52 mmHg; in the test on Rattus norvegicus [16] it was -64 mmHg. Besides, the “Post drug blood pressure” value in the test with Rattus norvegicus [15] was 135 mmHg and 156 mmHg and 153 mmHg and 167 mmHg.
`CCCCc1cc2cc(OCC(=O)O)c(Cl)c(Cl)c2s1`: the Initial blood pressure with Rattus norvegicus [2] is 173 mmHg; in the test on Rattus norvegicus [11], 173 mmHg; in the test on Rattus norvegicus [7], 171 mmHg. Also, the results for the “Change in BP” value in the test with Rattus norvegicus [6], with Rattus norvegicus [16] and in the test with Rattus norvegicus [5] were -17 mmHg, -16 mmHg and -47 mmHg, respectively. The “mequiv of Na+/kg” value with Mus musculus [3] is on record as 0.88 0-5h.
Consider `CC1=Cc2cc(OCC(=O)O)c(Cl)c(Cl)c2S1(=O)=O`, for which the “mequiv of Na+/kg” value with Mus musculus [1] is on record as 2.11 0-5h; in the test on Mus musculus [3], 4.34 0-5h; in the test on Mus musculus [4] it was 6.36 0-5h; in the test on Mus musculus [9], 1.33 0-5h. Further, the Initial blood pressure with Rattus norvegicus [2] amounted to 180 mmHg. Also, in the test on Rattus norvegicus [5], the “Change in BP” value is listed as -25 mmHg.
As to `O=C(O)COc1cc2c(c(Cl)c1Cl)S(=O)(=O)C(C1CCCCC1)=C2`, the Initial blood pressure turned out to be 202 mmHg with Rattus norvegicus [2], 167 mmHg in the test with Rattus norvegicus [11] and 187 mmHg in the test with Rattus norvegicus [13]. For the same compound, the “mequiv of Na+/kg” value in the test with Mus musculus [3] was 1.25 0-5h. The entries for the “Change in BP” value in the test with Rattus norvegicus [12], in the test on Rattus norvegicus [16] and with Rattus norvegicus [5] were -32 mmHg, -30 mmHg and -43 mmHg, respectively.
`CCC1=Cc2cc(OCC(=O)O)c(Cl)c(Cl)c2S1(=O)=O`: the “mequiv of Na+/kg” value with Mus musculus [1] is 1.84 0-5h; in the test on Mus musculus [3] it was 3.35 0-5h; in the test with Mus musculus [4], 6.51 0-5h; in the test with Mus musculus [9], 0.66 0-5h. Besides, the Initial blood pressure with Rattus norvegicus [2] came to 213 mmHg. Besides, in the test on Rattus norvegicus [5], the “Change in BP” value is listed as -8 mmHg.
For the compound `CC(C)c1cc2cc(OCC(=O)O)c(Cl)c(Cl)c2s1`, the “mequiv of Na+/kg” value in the test on Mus musculus [1] is on record as 1.64 0-5h; in the test on Mus musculus [3], 2.52 0-5h; with Mus musculus [9] it was 1.24 0-5h. The results for the Initial blood pressure with Rattus norvegicus [2], in the test with Rattus norvegicus [11] and in the test on Rattus norvegicus [7] were 179 mmHg, 195 mmHg and 178 mmHg, respectively. The “Change in BP” value is listed as -14 mmHg with Rattus norvegicus [6], -32 mmHg with Rattus norvegicus [16] and -41 mmHg in the test on Rattus norvegicus [5].
With `NS(=O)(=O)c1cc2c(cc1Cl)NCNS2(=O)=O` [HYDROCHLOROTHIAZIDE], the values for the Initial blood pressure in the test on Rattus norvegicus [2] and in the test listed under Rattus norvegicus [14] were 188 mmHg and 168 mmHg, respectively. Moreover, the Delta blood pressure in the test filed under Rattus norvegicus [17] is -18 mmHg [middle of 4 runs]. The “Change in BP” value in the test on Rattus norvegicus [5] is listed as -26 mmHg. Further, the “Post drug blood pressure” value in the test on Rattus norvegicus [18] is 156 mmHg and 133 mmHg and 148 mmHg and 150 mmHg.
On to `CC(C)(O)c1cc2cc(OCC(=O)O)c(Cl)c(Cl)c2s1`, for which the “mequiv of Na+/kg” value in the test with Mus musculus [1] was 2.21 0-5h; with Mus musculus [3] it was 4.4 0-5h; with Mus musculus [4] it was 6.24 0-5h; in the test on Mus musculus [9] it was 0.53 0-5h. In addition, in the test with Rattus norvegicus [2], the Initial blood pressure came to 193 mmHg. In the test on Rattus norvegicus [5], the “Change in BP” value is reported as -25 mmHg.
For the compound `O=C(O)COc1cc2c(c(Cl)c1Cl)S(=O)(=O)C(C1CCCC1)=C2`, the Initial blood pressure in the test on Rattus norvegicus [2] was found to be 180 mmHg. In addition, the “mequiv of Na+/kg” value with Mus musculus [3] was 1.79 0-5h. In addition, in the test on Rattus norvegicus [5], the “Change in BP” value is reported as -17 mmHg.
On to `Cc1cc2cc(OCC(=O)O)c(Cl)c(Cl)c2s1`, for which the Initial blood pressure with Rattus norvegicus [2] is recorded as 215 mmHg; in the test on Rattus norvegicus [20], 177 mmHg; in the test with Rattus norvegicus [7] it was 196 mmHg; in the test on Rattus norvegicus [13] it was 173 mmHg. Moreover, the “Change in BP” value in the test on Rattus norvegicus [6] is on record as -33 mmHg; with Rattus norvegicus [19], -42 mmHg; in the test with Rattus norvegicus [12], -37 mmHg; in the test with Rattus norvegicus [5] it was -51 mmHg. For the same compound, the “mequiv of Na+/kg” value in the test on Mus musculus [3] was 1.16 0-5h.
In turn, `CC(=O)c1cc2cc(OCC(=O)O)c(Cl)c(Cl)c2s1` displayed an Initial blood pressure in the test on Rattus norvegicus [2] of 199 mmHg. Moreover, the “mequiv of Na+/kg” value in the test with Mus musculus [3] is reported as 1.16 0-5h. Moreover, in the test on Rattus norvegicus [5], the “Change in BP” value was -28 mmHg.
